Assay results reported in ChEMBL document CHEMBL3098102, “1,2,3-Triazole-derived naphthalimides as a novel type of potential antimicrobial agents: synthesis, antimicrobial activity, interaction with calf thymus DNA and human serum albumin” (Bioorg Med Chem Lett, 2014).
≈ marks a conversion by molar mass, not a printed value.

How the values were obtained:
Assay type in all cases: functional
Saccharomyces cerevisiae = test: Antimicrobial activity against Saccharomyces cerevisiae by two-fold serial dilution method
Method in brief: (§1)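 MIC read by broth microdilution in microdilution plates.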

Micrococcus luteus = test: Antimicrobial activity against Micrococcus luteus ATCC 4698 after 24 hrs by two-fold serial dilution method; conditions: ATCC 4698, 24 h
Pseudomonas aeruginosa = test: Antimicrobial activity against Pseudomonas aeruginosa after 24 hrs by two-fold serial dilution method; method in brief: as §1
Aspergillus flavus = test: Antimicrobial activity against Aspergillus flavus after 24 hrs by two-fold serial dilution method; method in brief: as §1
Candida albicans = test: Antimicrobial activity against Candida albicans after 24 hrs by two-fold serial dilution method; method in brief: as §1
[1] = Antimicrobial activity against Bacillus proteus after 24 hrs by two-fold serial dilution method; method in brief: as §1
Staphylococcus aureus [2] = test: Antimicrobial activity against methicillin-resistant Staphylococcus aureus N315 after 24 hrs by two-fold serial dilution method; conditions: N315, 24 h
Escherichia coli [3] = test: Ratio of chloromycin MIC to compound MIC for Escherichia coli DH52 after 24 hrs by two-fold serial dilution method
Shigella dysenteriae = test: Antimicrobial activity against Shigella dysenteriae after 24 hrs by two-fold serial dilution method
Escherichia coli [4] = test: Antimicrobial activity against Escherichia coli DH52 after 24 hrs by two-fold serial dilution method; conditions: DH52, 24 h
Bacillus subtilis = test: Antimicrobial activity against Bacillus subtilis after 24 hrs by two-fold serial dilution method; method in brief: as §1
Staphylococcus aureus [5] = test: Antimicrobial activity against Staphylococcus aureus ATCC 25923 after 24 hrs by two-fold serial dilution method; conditions: ATCC 25923, 24 h

Row | SMILES | MIC (Saccharomyces cerevisiae) | MIC (Micrococcus luteus) | MIC (Pseudomonas aeruginosa) | MIC (Aspergillus flavus) | MIC (Candida albicans) | MIC [1] | MIC (Staphylococcus aureus [2]) | Ratio (Escherichia coli [3]) | MIC (Shigella dysenteriae) | MIC (Escherichia coli [4]) | MIC (Bacillus subtilis) | MIC (Staphylococcus aureus [5])
1 | Cl.Cl.Cl.Cl.Cl.Cl.O=C1c2cccc3c(Br)ccc(c23)C(=O)N1N(Cc1cn(Cc2ccc(Cl)cc2Cl)nn1)Cc1cn(Cc2ccc(Cl)cc2Cl)nn1 | > 512 µg/mL | 256 µg/mL | > 512 µg/mL | 32 µg/mL | > 512 µg/mL | > 512 µg/mL | > 512 µg/mL | 2 | > 512 µg/mL | 4 µg/mL | > 512 µg/mL | > 512 µg/mL
2 | O=C1c2cccc3c(Br)ccc(c23)C(=O)N1N(Cc1cn(Cc2ccc(Cl)cc2Cl)nn1)Cc1cn(Cc2ccc(Cl)cc2Cl)nn1 | > 512 µg/mL | 256 µg/mL (≈ 332 µM) | > 512 µg/mL | 32 µg/mL (≈ 41.5 µM) | > 512 µg/mL | > 512 µg/mL | > 512 µg/mL | 2 | > 512 µg/mL | 8 µg/mL (≈ 10.4 µM) | > 512 µg/mL | > 512 µg/mL
3 | O=C1c2cccc3c(Br)ccc(c23)C(=O)N1N(Cc1cn(Cc2ccc(Cl)cc2)nn1)Cc1cn(Cc2ccc(Cl)cc2)nn1 | > 512 µg/mL | 64 µg/mL (≈ 91.1 µM) | 512 µg/mL (≈ 729 µM) | > 512 µg/mL | > 512 µg/mL | > 512 µg/mL | > 512 µg/mL | 2 | 256 µg/mL (≈ 364 µM) | 2 µg/mL (≈ 2.85 µM) | 256 µg/mL (≈ 364 µM) | > 512 µg/mL
4 | Cl.Cl.O=C1c2cccc3c(Br)ccc(c23)C(=O)N1N(Cc1cn(Cc2ccccc2F)nn1)Cc1cn(Cc2ccccc2F)nn1 | > 512 µg/mL | 256 µg/mL | > 512 µg/mL | 64 µg/mL | > 512 µg/mL | > 512 µg/mL | > 512 µg/mL | – | > 512 µg/mL | 16 µg/mL | > 512 µg/mL | > 512 µg/mL
5 | Cl.Cl.O=C1c2cccc3c(Br)ccc(c23)C(=O)N1N(Cc1cn(Cc2cccc(F)c2)nn1)Cc1cn(Cc2cccc(F)c2)nn1 | > 512 µg/mL | 256 µg/mL | > 512 µg/mL | 32 µg/mL | > 512 µg/mL | > 512 µg/mL | > 512 µg/mL | – | > 512 µg/mL | 16 µg/mL | > 512 µg/mL | > 512 µg/mL
6 | Cl.Cl.O=C1c2cccc3c(Br)ccc(c23)C(=O)N1N(Cc1cn(Cc2ccc(F)cc2)nn1)Cc1cn(Cc2ccc(F)cc2)nn1 | > 512 µg/mL | 512 µg/mL | > 512 µg/mL | 512 µg/mL | > 512 µg/mL | 512 µg/mL | > 512 µg/mL | – | > 512 µg/mL | 32 µg/mL | > 512 µg/mL | > 512 µg/mL
7 | O=C1c2cccc3c(Br)ccc(c23)C(=O)N1N(Cc1cn(Cc2ccccc2F)nn1)Cc1cn(Cc2ccccc2F)nn1 | > 512 µg/mL | 256 µg/mL (≈ 382 µM) | > 512 µg/mL | 64 µg/mL (≈ 95.6 µM) | > 512 µg/mL | > 512 µg/mL | > 512 µg/mL | – | > 512 µg/mL | 32 µg/mL (≈ 47.8 µM) | > 512 µg/mL | > 512 µg/mL
8 | O=C1c2cccc3c(Br)ccc(c23)C(=O)N1N(Cc1cn(Cc2cccc(F)c2)nn1)Cc1cn(Cc2cccc(F)c2)nn1 | > 512 µg/mL | 256 µg/mL (≈ 382 µM) | > 512 µg/mL | 32 µg/mL (≈ 47.8 µM) | > 512 µg/mL | > 512 µg/mL | > 512 µg/mL | – | > 512 µg/mL | 16 µg/mL (≈ 23.9 µM) | > 512 µg/mL | > 512 µg/mL
9 | O=C1c2cccc3c(Br)ccc(c23)C(=O)N1N(Cc1cn(Cc2ccc([N+](=O)[O-])cc2)nn1)Cc1cn(Cc2ccc([N+](=O)[O-])cc2)nn1 | > 512 µg/mL | 512 µg/mL (≈ 708 µM) | > 512 µg/mL | > 512 µg/mL | > 512 µg/mL | > 512 µg/mL | > 512 µg/mL | – | > 512 µg/mL | 256 µg/mL (≈ 354 µM) | 256 µg/mL (≈ 354 µM) | > 512 µg/mL
10 | CCn1cc(C(=O)O)c(=O)c2cc(F)c(N3CCNCC3)cc21 [NORFLOXACIN] | – | 1 µg/mL (≈ 3.13 µM) | 1 µg/mL (≈ 3.13 µM) | – | – | 2 µg/mL (≈ 6.26 µM) | 1 µg/mL (≈ 3.13 µM) | – | 2 µg/mL (≈ 6.26 µM) | 2 µg/mL (≈ 6.26 µM) | 2 µg/mL (≈ 6.26 µM) | 4 µg/mL (≈ 12.5 µM)
11 | OC(Cn1cncn1)(Cn1cncn1)c1ccc(F)cc1F [FLUCONAZOLE] | 4 µg/mL (≈ 13.1 µM) | – | – | 256 µg/mL (≈ 836 µM) | 2 µg/mL (≈ 6.53 µM) | – | – | – | – | – | – | –
12 | O=C(N[C@H](CO)[C@H](O)c1ccc([N+](=O)[O-])cc1)C(Cl)Cl [CHLORAMPHENICOL] | – | – | 4 µg/mL (≈ 12.4 µM) | – | – | 32 µg/mL (≈ 99 µM) | – | – | 32 µg/mL (≈ 99 µM) | – | 32 µg/mL (≈ 99 µM) | –
13 | CCCCn1cc(CN(Cc2cn(CCCC)nn2)N2C(=O)c3cccc4c(Br)ccc(c34)C2=O)nn1.Cl.Cl | > 512 µg/mL | > 512 µg/mL | > 512 µg/mL | 64 µg/mL | > 512 µg/mL | > 512 µg/mL | > 512 µg/mL | – | > 512 µg/mL | > 512 µg/mL | 512 µg/mL | > 512 µg/mL
14 | Cl.Cl.O=C1c2cccc3c(Br)ccc(c23)C(=O)N1N(Cc1cn(Cc2ccc(F)cc2F)nn1)Cc1cn(Cc2ccc(F)cc2F)nn1 | > 512 µg/mL | 512 µg/mL | > 512 µg/mL | > 512 µg/mL | 512 µg/mL | > 512 µg/mL | > 512 µg/mL | – | > 512 µg/mL | 32 µg/mL | 128 µg/mL | > 512 µg/mL
15 | O=C1c2cccc3c(Br)ccc(c23)C(=O)N1N(Cc1cn(Cc2ccc(F)cc2)nn1)Cc1cn(Cc2ccc(F)cc2)nn1 | > 512 µg/mL | 512 µg/mL (≈ 765 µM) | > 512 µg/mL | > 512 µg/mL | > 512 µg/mL | > 512 µg/mL | > 512 µg/mL | – | > 512 µg/mL | 32 µg/mL (≈ 47.8 µM) | > 512 µg/mL | > 512 µg/mL
16 | CCCCCCn1cc(CN(Cc2cn(CCCCCC)nn2)N2C(=O)c3cccc4c(Br)ccc(c34)C2=O)nn1.Cl.Cl | > 512 µg/mL | 512 µg/mL | 512 µg/mL | 32 µg/mL | > 512 µg/mL | > 512 µg/mL | > 512 µg/mL | – | > 512 µg/mL | 512 µg/mL | > 512 µg/mL | > 512 µg/mL
17 | O=C1c2cccc3c(Br)ccc(c23)C(=O)N1N(Cc1cn(Cc2ccc(F)cc2F)nn1)Cc1cn(Cc2ccc(F)cc2F)nn1 | > 512 µg/mL | 512 µg/mL (≈ 726 µM) | > 512 µg/mL | > 512 µg/mL | > 512 µg/mL | > 512 µg/mL | > 512 µg/mL | – | > 512 µg/mL | 64 µg/mL (≈ 90.7 µM) | 256 µg/mL (≈ 363 µM) | > 512 µg/mL
18 | CCCCn1cc(CN(Cc2cn(CCCC)nn2)N2C(=O)c3cccc4c(Br)ccc(c34)C2=O)nn1 | > 512 µg/mL | > 512 µg/mL | > 512 µg/mL | 64 µg/mL (≈ 113 µM) | > 512 µg/mL | > 512 µg/mL | > 512 µg/mL | – | > 512 µg/mL | > 512 µg/mL | > 512 µg/mL | > 512 µg/mL
19 | CCCCCCn1cc(CN(Cc2cn(CCCCCC)nn2)N2C(=O)c3cccc4c(Br)ccc(c34)C2=O)nn1 | > 512 µg/mL | > 512 µg/mL | 512 µg/mL (≈ 824 µM) | 64 µg/mL (≈ 103 µM) | > 512 µg/mL | > 512 µg/mL | > 512 µg/mL | – | > 512 µg/mL | 512 µg/mL (≈ 824 µM) | > 512 µg/mL | > 512 µg/mL
